The source made the active and inactive calls. No cut-off for these calls is given here.
Key:
Rattus norvegicus [1] = experiment: Antipyretic activity against brewer's yeast-induced hyperthermia in albino Wistar rat assessed as change in rectal temperature at 300 mg/kg, po after 1 hr (reference value: 33.78 +/- 0.18 degC); type: functional
Rattus norvegicus [2] = experiment: Antipyretic activity against brewer's yeast-induced hyperthermia in albino Wistar rat assessed as change in rectal temperature at 300 mg/kg, po after 3 hrs (reference value: 32.80 +/- 0.09 degC); type: functional
Rattus norvegicus [3] = experiment: Antipyretic activity against brewer's yeast-induced hyperthermia in albino Wistar rat assessed as change in rectal temperature at 300 mg/kg, po after 5 hrs (reference value: 34.36 +/- 0.14 degC); type: functional
Rattus norvegicus [4] = experiment: Antipyretic activity against brewer's yeast-induced hyperthermia in albino Wistar rat assessed as change in rectal temperature at 300 mg/kg, po after 6 hrs (reference value: 33.44 +/- 0.18 degC); type: functional
Rattus norvegicus [5] = experiment: Acute toxicity in albino Wistar rat assessed as mortality at up to 3 g/kg, po after 24 hrs; type: organism-based; conditions: in vivo, 3000 mg/kg
How it was run: (§1)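 Albino rats of either sex, groups of six, dosed from 100 up to 3000 mg kg^-1 body weight. Watched continuously for 8 h for signs such as altered motor activity, ataxia, tremors, convulsions, sedation and lacrimation. Killed at 24 h; stomach, intestine and liver inspected under magnifying lenses for ulcer-haemorrhagic spots.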

Rattus norvegicus [6] = experiment: Acute toxicity in albino Wistar rat assessed as sedation at up to 3 g/kg, po after 24 hrs; type: organism-based; conditions: in vivo, 3000 mg/kg; how it was run: as §1
Rattus norvegicus [7] = experiment: Acute toxicity in albino Wistar rat assessed as convulsion at up to 3 g/kg, po after 24 hrs; type: organism-based; conditions: in vivo, 3000 mg/kg; how it was run: as §1
Rattus norvegicus [8] = experiment: Acute toxicity in albino Wistar rat assessed as tremors at up to 3 g/kg, po after 24 hrs; type: organism-based; conditions: in vivo, 3000 mg/kg; how it was run: as §1
Rattus norvegicus [9] = experiment: Acute toxicity in albino Wistar rat assessed as ulceration at up to 3 g/kg, po after 24 hrs; type: organism-based; conditions: in vivo, 3000 mg/kg; how it was run: as §1
Rattus norvegicus [10] = experiment: Acute toxicity in albino Wistar rat assessed as haemorrhagic spots at up to 3 g/kg, po after 24 hrs; type: organism-based; conditions: in vivo, 3000 mg/kg; how it was run: as §1
Rattus norvegicus [11] = experiment: Acute toxicity in albino Wistar rat assessed as stomach ulcerhaemorrhagic spots at up to 3 g/kg, po after 24 hrs; type: organism-based; conditions: in vivo, 3000 mg/kg; how it was run: as §1
Rattus norvegicus [12] = experiment: Acute toxicity in albino Wistar rat assessed as intestine ulcerhaemorrhagic spots at up to 3 g/kg, po after 24 hrs; type: organism-based; conditions: in vivo, 3000 mg/kg; how it was run: as §1
Rattus norvegicus [13] = experiment: Analgesic activity in albino Wistar rat assessed as reaction time required for tail flicking at 25 mg/kg, po after 30 mins by tail-flick method (reference value: 3.97 +/- 0.287 sec); type: functional
Rattus norvegicus [14] = experiment: Analgesic activity in albino Wistar rat assessed as reaction time required for tail flicking at 25 mg/kg, po after 60 mins by tail-flick method (reference value: 4 +/- 0.360 sec); type: functional
Rattus norvegicus [15] = experiment: Analgesic activity in albino Wistar rat assessed as reaction time required for tail flicking at 25 mg/kg, po after 90 mins by tail-flick method (reference value: 3.87 +/- 0.355 sec); type: functional
Rattus norvegicus [16] = experiment: Antipyretic activity against brewer's yeast-induced hyperthermia in albino Wistar rat assessed as change in rectal temperature at 100 mg/kg, po after 1 hr (reference value: 33.78 +/- 0.18 degC); type: functional
Rattus norvegicus [17] = experiment: Antipyretic activity against brewer's yeast-induced hyperthermia in albino Wistar rat assessed as change in rectal temperature at 100 mg/kg, po after 3 hrs (reference value: 32.80 +/- 0.09 degC); type: functional
Rattus norvegicus [18] = experiment: Antipyretic activity against brewer's yeast-induced hyperthermia in albino Wistar rat assessed as change in rectal temperature at 100 mg/kg, po after 5 hrs (reference value: 34.36 +/- 0.14 degC); type: functional
Rattus norvegicus [19] = experiment: Antipyretic activity against brewer's yeast-induced hyperthermia in albino Wistar rat assessed as change in rectal temperature at 100 mg/kg, po after 6 hrs (reference value: 33.44 +/- 0.18 degC); type: functional
Nucleic Acid = experiment: Induction of Escherichia coli DNA cleavage at 25 mg after 24 hrs by agarose gel electrophoresis method; type: nucleic-acid assay
How it was run: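 E. coli grown in nutrient broth 24 h at 37 °C. Genomic DNA isolated by SDS lysis, phenol (55 °C, 10 min), chloroform:isoamyl alcohol extraction and ethanol precipitation, dissolved in TAE. Compounds at 1 mg/ml in DMF added to DNA, incubated 2 h at 37 °C. Run on agarose gel at 50 V about 30 min, stained with ethidium bromide, bands compared with DNA marker.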

SMILES | T (Rattus norvegicus [1]) | T (Rattus norvegicus [2]) | T (Rattus norvegicus [3]) | T (Rattus norvegicus [4]) | Activity (Rattus norvegicus [5]) | Activity (Rattus norvegicus [6]) | Activity (Rattus norvegicus [7]) | Activity (Rattus norvegicus [8]) | Activity (Rattus norvegicus [9]) | Activity (Rattus norvegicus [10]) | Activity (Rattus norvegicus [11]) | Activity (Rattus norvegicus [12]) | Time (Rattus norvegicus [13]) | Time (Rattus norvegicus [14]) | Time (Rattus norvegicus [15]) | T (Rattus norvegicus [16]) | T (Rattus norvegicus [17]) | T (Rattus norvegicus [18]) | T (Rattus norvegicus [19]) | Activity (Nucleic Acid)
CC(=O)Oc1ccccc1C(=O)O [ASPIRIN] | 32.82 °C | 32 °C | 32.3 °C | 32.38 °C |  |  |  |  |  |  |  |  |  |  |  |  |  |  |  | 
Cc1ccc2oc(=O)cc(COc3ccc(-c4cc(-c5ccccc5)nc(O)n4)cc3)c2c1 |  |  |  |  | Non-toxic | Non-toxic | Non-toxic | Non-toxic | Non-toxic | Non-toxic | Non-toxic | Non-toxic | 4.48 s | 5.46 s | 6.2 s | 33.18 °C | 32.31 °C | 33.12 °C | 32.97 °C | Active

From ChEMBL document CHEMBL1165909, “Analgesic, anti-pyretic and DNA cleavage studies of novel pyrimidine derivatives of coumarin moiety” (Eur J Med Chem, 2010)
